Screening results: PubChem, Broad Institute
Most compounds without a hit are left out; they make up all but 5.8% or so of the library.
T cruzi growth-1: inhibitors of T. cruzi proliferation. T. cruzi beta-gal in NIH3T3, GalScreen luminescence, 90 h. inhibition, % at 8.34 µM. 5.9% of 77,000 active. AID 624255;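 active means mean inhibition above about 93%, with at least 55% of replicates each passing it, limit read from the data, passing the limit was not always enough; inconclusive means only one of those two conditions holds; inactive means neither condition holds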
KDM4C inh: blocks human GASC-1 (KDM4C) demethylase activity; inhibition, % at 12.5 µM; Q9H3R0; 0.15% of 96,000 active; GST-KDM4C 2-372, H3K9me3 peptide, LANCE TR-FRET;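 active means mean replicate inhibition above about 25%, with at least 55% of replicates also reaching it, limit read from the data, passing the limit was not always enough; inconclusive means only one of those two conditions met; inactive means neither condition met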
Target sequence (Q9H3R0 2-372 limits assumed): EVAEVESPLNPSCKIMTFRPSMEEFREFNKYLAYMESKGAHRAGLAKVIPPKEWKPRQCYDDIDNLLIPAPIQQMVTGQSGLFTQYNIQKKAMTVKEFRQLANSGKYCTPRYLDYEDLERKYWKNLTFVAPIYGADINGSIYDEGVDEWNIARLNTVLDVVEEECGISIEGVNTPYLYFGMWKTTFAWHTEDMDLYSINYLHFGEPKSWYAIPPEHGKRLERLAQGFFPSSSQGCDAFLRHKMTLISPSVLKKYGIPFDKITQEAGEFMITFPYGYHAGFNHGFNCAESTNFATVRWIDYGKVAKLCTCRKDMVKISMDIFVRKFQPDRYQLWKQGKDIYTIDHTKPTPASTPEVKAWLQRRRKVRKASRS
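Test system – GST-tagged GASC-1 (JMJD2C) catalytic fragment, aa 2-372 · Medium – HEPES buffer, pH 7.5, plus ascorbate · Reagent – H3K9me3 peptide with Fe(II)/2OG · Compound – one test concentration per compound · Timing – 30 min reaction, 60 min detection, RT · Technique – TR-FRET with Eu antibody and ULight streptavidin, EDTA stop · Read-out basis – inhibition from TR-FRET ratio decrease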
IDH1 mut inh: blocks human IDH1 R132H reductase activity; O75874; diaphorase/resazurin fluorescence, 60 min; inhibition, % at 10 µM; 0.18% of 70,000 active; in the data active means inhibition above about 34%; inconclusive means no clear call, values can overlap the other calls; inactive means below about 11%;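 further: 0% = DMSO and 100% = no enzyme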
Pf Dd2 growth: blocks growth of Plasmodium falciparum Dd2 parasites | activity change, % at 10 µM | P. falciparum Dd2 growth, SYBR Green, 72 h; stronger effect = lower value | 2.3% of 94,000 active | AID 1159554; in the data active means activity change below about -80%; inconclusive means no clear call, values can overlap the other calls
T cruzi growth-2: Trypanosoma cruzi proliferation inhibition; shares compounds with T cruzi growth-1; T. cruzi beta-gal in NIH3T3, GalScreen luminescence, 90 h; inhibition, % at 8.35 µM; 72% of 5,600 active;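 active means mean replicate inhibition above about 95% and at least 55% of replicates individually reaching it, limit read from the data; inconclusive means only one of the two criteria is met; inactive means neither criterion is met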
T cruzi growth-3: Trypanosoma cruzi proliferation inhibition | inhibition, % at 2.09 µM | T. cruzi beta-gal in NIH3T3, GalScreen luminescence, 90 h | shares compounds with T cruzi growth-1 | AID 651740 | 21% of 5,600 active;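 active means mean inhibition above about 95%, with at least 55% of replicates also reaching it, limit read from the data; inconclusive means meets just one of the two conditions; inactive means meets neither condition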;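 further: plate controls were neutral control median for no effect and positive control median for full effect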
3T3 cytotox: kills mouse NIH/3T3 fibroblasts. shares compounds with T cruzi growth-1. 14% of 5,600 active. cytotoxicity (signal decrease), % at 8.35 µM. NIH/3T3 viability, CellTiter-Glo ATP luminescence, 90 h;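 active means mean signal decrease across replicates above about 35% based on untreated-well scatter, with enough replicates individually passing, limit read from the data; inconclusive means no rule stated though some were filed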;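 further: 0% = median of neutral control wells and 100% = median of positive control wells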
NIH3T3 tox 2: cytotoxicity in mouse NIH/3T3 fibroblasts. 56% of 5,600 active. inhibition, % at 24.9 µM. NIH/3T3 viability, CellTiter-Glo ATP luminescence, 90 h. AID 651744. shares compounds with T cruzi growth-1;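 active means mean loss of cell viability signal at or above a set limit, and enough replicates individually reaching it; inconclusive means meets only the mean limit or only the replicate share; inactive means meets neither condition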;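 further: 0% = median of neutral control wells and 100% = median of positive control wells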
* hit, by the source's call; ? = inconclusive; . = no result shown.

SMILES	T cruzi growth-1	KDM4C inh	IDH1 mut inh	Pf Dd2 growth	T cruzi growth-2	T cruzi growth-3	3T3 cytotox	NIH3T3 tox 2
CC(=O)N(C)C[C@H]1[C@H](c2ccccc2)[C@@H](CO)N1C(=O)C1CCC1	101*	-1	.	5	-42	21	-23	-8
CCCNC(=O)N1[C@H](CO)[C@@H](c2ccccc2)[C@H]1CNC(=O)c1ccccc1	48	-6	.	12	.	.	.	.
CC(C)C#Cc1ccc2c(c1)O[C@@H](CN(C)Cc1ccncc1)[C@@H](C)CN([C@H](C)CO)S2(=O)=O	107*	-2	-1	-10	94	85	17	?
CC(C)CC#Cc1ccc2c(c1)O[C@H](CN(C)Cc1cncnc1)[C@H](C)CN([C@H](C)CO)S2(=O)=O	22	0	-1	-4	.	.	.	.
C[C@H]1CCCCO[C@@H](CN(C)Cc2ccc3c(c2)OCO3)[C@@H](C)CN([C@@H](C)CO)C(=O)c2cc(NC(=O)Nc3cccc4ccccc34)ccc2O1	92	-3	-5	?	.	.	.	.
CCC(=O)N1CC(=O)N2[C@H](CO)[C@H](c3ccc(C#Cc4cccc(F)c4)cc3)[C@H]2C1	.	0	.	-22	.	.	.	.
C[C@@H](NC(=O)C[C@H]1CC[C@H]2[C@@H](COC[C@@H](O)CN2Cc2ccc(C(F)(F)F)cc2)O1)c1ccccc1	?	6	.	9	66	61	12	8
C[C@@H]1CN([C@@H](C)CO)C(=O)c2cccc(NC(=O)Nc3ccc(F)cc3)c2O[C@H]1CN(C)Cc1ccc(Cl)c(Cl)c1	71	-5	.	-31	.	.	.	.
COc1ccc(CN(C)C[C@@H]2OCCCC[C@H](C)Oc3ccc(NC(=O)Nc4ccc(OC)cc4)cc3C(=O)N([C@H](C)CO)C[C@H]2C)cc1	67	.	.	-50	.	.	.	.
C[C@@H]1CN([C@H](C)CO)C(=O)Cc2cc(NS(=O)(=O)c3ccc(Cl)cc3)ccc2O[C@H]1CN(C)Cc1ccc(Cl)c(Cl)c1	97*	-3	0	10	108*	107*	-1	103*
C[C@H](CO)N1C[C@H](C)[C@H](CN(C)S(=O)(=O)c2ccc(F)cc2)Oc2cc(C#Cc3ccc(F)cc3)ccc2S1(=O)=O	111*	-1	.	-72	100*	106*	5	17
C[C@@H]1CCCCO[C@H](CN(C)S(=O)(=O)c2cccs2)[C@H](C)CN([C@@H](C)CO)C(=O)c2cc(NS(=O)(=O)c3ccc(Cl)cc3)ccc2O1	95*	0	0	-58	102*	82	-3	14
CN1C(=O)c2cc(NC(=O)Nc3ccc(Cl)cc3)ccc2OC[C@@H]2O[C@H](CC(=O)NCCN3CCCCC3)CC[C@@H]21	103*	1	.	-23	108*	79	0	8
C[C@H](CO)N1C[C@H](C)[C@@H](CN(C)Cc2ccc(Oc3ccccc3)cc2)Oc2ccc(N(C)C)cc2CC1=O	116*	1	0	-23	114*	82	15	106*
C[C@H]1CCCCO[C@H](CN(C)Cc2ccc(C(F)(F)F)cc2)[C@@H](C)CN([C@@H](C)CO)C(=O)c2cc(NC(=O)c3ccncc3)ccc2O1	98*	0	.	-61	103*	31	3	106*
Cc1ccc(S(=O)(=O)N(C)C[C@H]2OCCCC[C@@H](C)Oc3ccc(NC(=O)Nc4ccc(C(F)(F)F)cc4)cc3C(=O)N([C@@H](C)CO)C[C@H]2C)cc1	.	0	.	-54	.	.	.	.
O=C(C1CCC1)N1CC[C@@H]2[C@@H](CO)Nc3ccc(-c4cccc(F)c4)cc3[C@@H]21	75	1	.	27	.	.	.	.
C[C@@H]1CCCCO[C@H](CN(C)C(=O)Nc2ccc(C(F)(F)F)cc2)[C@H](C)CN([C@@H](C)CO)C(=O)c2cc(NC(=O)Nc3ccc(C(F)(F)F)cc3)ccc2O1	116*	-1	.	-55	108*	113*	1	-18
COc1ccccc1-c1ccc2c(c1)O[C@H](CN(C)S(=O)(=O)c1ccc(F)cc1)[C@@H](C)CN([C@H](C)CO)S2(=O)=O	92	1	1	-56	.	.	.	.
C[C@@H]1CN([C@@H](C)CO)S(=O)(=O)c2ccc(C#CCN(C)C)cc2O[C@H]1CN(C)Cc1cccnc1	98*	1	0	-32	108*	103*	14	43*
O=C(c1cnccn1)N1CC(=O)N2[C@@H](CO)[C@H](c3ccc(/C=C/c4ccccc4)cc3)[C@@H]2C1	.	-2	.	-67	.	.	.	.
O=C(C[C@H]1CC[C@@H]2[C@H](COC[C@@H](O)CN2C(=O)Nc2ccc(Cl)cc2)O1)NCCc1ccncc1	106*	-2	.	7	96*	84	-5	-11
Cc1cccc(S(=O)(=O)N2[C@@H]3Cn4c(cccc4=O)[C@H]2[C@@H](C(=O)NC2CCC2)[C@@H]3CO)c1	6	1	.	-7	.	.	.	.
Cc1noc(C)c1NC(=O)Nc1ccc2c(c1)C(=O)N([C@@H](C)CO)C[C@H](C)[C@@H](CN(C)S(=O)(=O)c1ccc(Cl)cc1)OCCCC[C@@H](C)O2	99*	0	.	-76	59	10	-2	4
CO[C@H]1CN(C)C(=O)c2ccc(NS(=O)(=O)c3cccc(F)c3)cc2OC[C@@H](C)N(Cc2cc(F)ccc2F)C[C@@H]1C	.	-1	0	-7	.	.	.	.
SMILES	T cruzi growth-1	KDM4C inh	IDH1 mut inh	Pf Dd2 growth	T cruzi growth-2	T cruzi growth-3	3T3 cytotox	NIH3T3 tox 2
C[C@H](CO)N1C[C@H](C)[C@H](CN(C)C(=O)Nc2ccccc2F)Oc2ncc(/C=C/c3ccccc3)cc2C1=O	102	1	1	-33	.	.	.	.
OC[C@H]1Nc2ccc(-c3cccc(F)c3)cc2[C@H]2[C@@H]1CCN2Cc1ccc(F)cc1	94	1	.	-73	.	.	.	.
C[C@H]1CN([C@@H](C)CO)C(=O)c2cccc(NC(=O)Nc3ccc(C(F)(F)F)cc3)c2O[C@H]1CN(C)S(=O)(=O)c1cccs1	90	-1	1	-18	.	.	.	.
Cc1noc(C)c1S(=O)(=O)N(C)C[C@@H]1OCCCC[C@@H](C)Oc2ccc(NC(=O)Nc3ccc4c(c3)OCO4)cc2C(=O)N([C@@H](C)CO)C[C@@H]1C	58	1	.	-36	.	.	.	.
O=C(Cn1cnc2ccccc2c1=O)Nc1ccc2c(c1)Cc1ccccc1-2	.	.	0	.	.	.	.	.
CC(=O)N(C)C[C@H]1[C@H](c2ccc(-c3ccccc3)cc2)[C@@H](CO)N1C(=O)C1CC1	?	2	.	-7	15	-15	7	13
Cc1ccccc1-c1cnc2c(c1)C(=O)N([C@@H](C)CO)C[C@@H](C)[C@@H](CN(C)C(=O)c1ccncc1)O2	2	0	-2	-14	.	.	.	.
C[C@@H]1CN([C@@H](C)CO)C(=O)c2cc(N(C)C)ccc2O[C@@H](C)CCCCO[C@@H]1CN(C)S(C)(=O)=O	42	12	.	.	.	.	.	.
COc1ccc(-c2ccc3c(c2)[C@@H]2[C@@H](CCN2S(=O)(=O)C2=NC(C)C=N2)[C@@H](CO)N3C)cc1 (stereo not given in full)	?	3	.	-18	103*	80	-17	-1
C[C@H](CO)N1C[C@H](C)[C@@H](CN(C)Cc2ccccc2F)Oc2cc(C3=CCCC3)ccc2S1(=O)=O	?	5	1	-19	97*	52	-7	105*
